Shown are actives, neighbours in structure and some others; about 2.1% of the full set was active somewhere.
PKA-R2B act: activates the human PKA-R2B holoenzyme complex | PKA-R2B holoenzyme dissociation, Cy5-IP20 fluorescence polarization; R2B truncated from residue 108, S112A mutant; 0% DMSO only, 100% 113 µM cGMP | activation, % at 11.4 µM | actives 0.079% (n = 340,000);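 active = activation above a cutoff set at the mean over all compounds plus 3 SD, cut at about 18% in these data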;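 also: higher means more holoenzyme dissociation and a rise in polarization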
Target sequence (P31323 whole entry, looked up, other chains not shown, the tested form may be a part): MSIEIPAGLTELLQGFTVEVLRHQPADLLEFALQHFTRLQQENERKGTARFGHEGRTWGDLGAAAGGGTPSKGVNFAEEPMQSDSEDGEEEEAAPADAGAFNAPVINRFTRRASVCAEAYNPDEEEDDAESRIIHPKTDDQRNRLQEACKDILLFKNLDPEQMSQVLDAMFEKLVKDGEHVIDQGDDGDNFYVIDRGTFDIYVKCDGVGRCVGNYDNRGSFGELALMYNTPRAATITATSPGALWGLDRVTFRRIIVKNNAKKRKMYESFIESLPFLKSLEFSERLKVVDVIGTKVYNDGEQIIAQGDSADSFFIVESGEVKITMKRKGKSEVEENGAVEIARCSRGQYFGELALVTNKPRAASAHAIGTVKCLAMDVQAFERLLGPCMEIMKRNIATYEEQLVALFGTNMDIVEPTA
VIM-2 inhibitor: blocks Pseudomonas aeruginosa VIM-2 metallo-beta-lactamase; actives 0.89% (n = 290,000); purified VIM-2, nitrocefin hydrolysis, epi-absorbance fluorescence; inhibition, % at 5.6 µM;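 active = inhibition above the mean of all tested compounds plus 3 SD, cutoff set per screening run, cut at about 7.5% in these data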;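 also: red hydrolysis product quenches plate fluorescence so inhibitors raise well fluorescence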
MsrA act: bovine methionine sulfoxide reductase A activation; purified bovine MsrA, absorbance read-out; actives 0.3% (n = 360,000); activation, % at 10.6 µM; in the data active = activation above about 7.5%
MsrA inh: inhibitors of bovine MsrA. purified bovine MsrA, absorbance read-out. inhibition, % at 15.5 µM. actives 0.75% (n = 360,000); in the data active = inhibition above about 4.5%
IMP-1 inhibitor: inhibitors of Pseudomonas aeruginosa IMP-1 metallo-beta-lactamase. purified IMP-1, nitrocefin hydrolysis, epi-absorbance fluorescence. inhibition, % at 5.6 µM. actives 0.45% (n = 290,000);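 active = inhibition above the mean plus 3 SD of all compounds in the same screening run, cut at about 4.5% in these data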
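system = purified recombinant IMP-1 beta-lactamase | amount = 0.2 nM IMP-1, as dispensed | medium = HEPES buffer pH 7.1 with ZnSO4 and Brij 35 | times = 25 °C, 15 min preincubation, 25 min reaction | detection = plate fluorescence quenching by hydrolysis product, ex 480/em 530 nm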
PKA-R1A activ: activators of PKA-R1A complex; PKA-R1A dissociation, Cy5-IP20 fluorescence polarization; scaled: DMSO 0%, 113 µM cGMP 100%; activation, % at 11.4 µM; actives 0.083% (n = 340,000); AID 504707;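 active = percent activation above the mean of all tested compounds plus 3 SD, cut at about 19% in these data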;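 also: higher means more PKAc released from R1A so a rise in polarization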
Numbers stand for hits; - = inactive; . = no result shown.

SMILES	PKA-R2B act	VIM-2 inhibitor	MsrA act	MsrA inh	IMP-1 inhibitor	PKA-R1A activ
Cc1ncc(CO)c2c1Oc1nc(-c3ccccc3)nc(SCC(=O)N(C)c3ccccc3)c1C2	.	-	.	-	7.9	.
CCN1/C(=C(\O)c2ccccc2)C(=O)c2ccccc2S1(=O)=O	-	-	-	4.8	-	-
COc1cc(NC(=O)c2cc3sccc3n2C)cc(OC)c1	-	-	-	-	6.4	-
CC(C)OP(=O)(OC(C)C)C(NC(=O)c1ccccc1)C(N)=O (stereo unspecified)	-	-	-	-	-	-
CCCc1cc(NCC2CCCO2)n2c(nc3ccccc32)c1C#N (stereo unspecified)	-	8.7	-	-	-	-
O=C(O)CN1C(=O)c2cccc(Oc3ccc(Cl)cc3)c2C1=O	-	-	-	-	11.8	-
O=C(NC1CCCC1)c1cnn2c(C(F)(F)F)cc(-c3ccco3)nc12	-	17	-	-	-	-
O=C(Cn1cnc2c(cnn2-c2ccc(F)cc2)c1=O)N1CCN(c2ccccc2F)CC1	-	-	-	-	-	-
O=C(C(=O)N1CCN(C(=O)C2CCCC2)CC1)c1cccc(C(F)(F)F)c1	.	.	.	-	.	.
Cc1ccccc1NS(=O)(=O)c1ccc2[nH]cc(C(=O)N(C)Cc3ccco3)c(=O)c2c1	-	-	-	.	4.5	-
C=CCNC(=S)N1C[C@H]2CON(C)[C@H]2C[C@H]1c1ccccc1Br	.	.	.	-	.	.
CCn1c(SCC(=O)O)nnc1-c1cc2c(C)nn(-c3ccccc3)c2s1	-	10	-	-	-	-
Cc1nc2ccccc2c(=O)n1/N=C/c1cccs1	-	-	-	-	-	-
O=C(OC1CCCCC1)c1ccc2c(c1)C1C=CCC1C(C(=O)O)N2 (stereo unspecified)	.	-	.	.	-	.
Cc1ccc2nc3c(c(C(=O)O)c2c1)CCC3	-	-	-	-	-	-
N#C/C(=C\c1ccc(OCc2ccc(F)cc2)cc1)C(=O)Nc1cccc(C(=O)O)c1	-	-	-	-	-	-
COc1cccc(-c2ncn(CCc3ccccc3OC)c2CC(C)C)c1	.	.	.	-	.	.
CCOC(=O)[C@]12CCC=C1N(Cc1cccc3ccccc13)C(=O)[C@H](CC(=O)NCCc1ccccc1OC)C2	.	.	-	-	.	.
O=C(Nc1ccc(N2CCCC2=O)cc1)c1cccc(F)c1	-	-	-	-	-	-
CCOC(=O)C(=CNc1ccc2c(c1)CCN2C(C)=O)C(=O)OCC	-	-	-	4.9	-	-
Cc1cn([C@H]2C[C@H](O)[C@@H](/C=C/C(=O)NCc3cccc4ccccc34)O2)c(=O)[nH]c1=O	.	.	-	-	.	.
CCCc1cc(NCCN(C)C)n2c(nc3ccccc32)c1C#N	-	8.3	-	-	-	-
Cc1ccc2nc3c(cc(C(N)=S)c(=N)n3CCCOC(C)C)c(=O)n2c1	-	7.9	-	-	-	-
CCOC(=O)c1cc(C(=O)OCC)c(=O)[nH]c1C	-	-	-	-	-	-
COc1ccc(/C=C/C(=O)Nc2nonc2NC(C)=O)cc1	-	-	-	4.6	-	-
SMILES	PKA-R2B act	VIM-2 inhibitor	MsrA act	MsrA inh	IMP-1 inhibitor	PKA-R1A activ
Cc1nn(-c2ccccc2)c2sc(-c3nnc(SCC(=O)O)o3)cc12	-	-	-	-	-	-
OC(c1ccccc1)(c1ccccc1)C1CCN(CCCOc2ccc(-c3ccncc3)cc2)CC1	.	.	.	-	.	.
Cc1cc(N2CCN(c3ccccc3)CC2)n2c(n1)nc1ccccc12	-	11	-	-	-	-
COc1ccc(CC(=O)NC2CCN(CC(=O)Nc3ccc4c(c3)OCCO4)CC2)cc1OC	-	-	-	-	12.0	-
O=c1cc(-c2ccco2)oc2ccccc12	-	.	-	-	.	-
Cc1ccc(-n2nc3c(=O)n(CCCC(=O)NCCN4CCN(C)CC4)nc(C)c3c2C)cc1	-	-	-	-	4.9	-
Clc1ccc(OCCN2CCCCC2)cc1Cl	-	-	-	-	-	-
COC(=O)c1ccc(N2CCN(S(=O)(=O)c3ccc(C)cc3)CC2)c([N+](=O)[O-])c1	-	-	-	-	-	-
O=C(Nc1ccccc1)c1cc(C2CCCN(C(=O)OCc3ccccc3)C2)on1 (stereo unspecified)	.	.	-	-	.	.
CNc1ccc(S(=O)(=O)NCC(=O)NCCCc2ccccc2)cc1[N+](=O)[O-]	-	-	-	-	-	-
COc1cccc(C2c3c(oc4ccc(F)cc4c3=O)C(=O)N2CCN2CCOCC2)c1OC (stereo unspecified)	-	8.1	-	-	-	-

Screening data as filed in PubChem.
